Results reported in ChEMBL document CHEMBL5712072, “Epigenetic targeting of Hedgehog pathway transcriptional output through BET bromodomain inhibition” (Nat Med, 2014).
Activity calls are given as the source filed them. The calls are words filed in the database; no cut-off is given here.

Legend:
[1] = tested on: Medulloblastoma cell; assay: Induction of apoptosis in human wildtype SMO expressing medulloblastoma cells assessed as early apoptotic cells by annexin-V/PI staining based flow cytometric analysis (reference value: 0.59%); type: functional
[2] = tested on: Medulloblastoma cell; assay: Induction of apoptosis in mouse wildtype SMO expressing medulloblastoma cells assessed as necrotic cells by annexin-V/PI staining based flow cytometric analysis (reference value: 22%)
[3] = tested on: Medulloblastoma cell; assay: Antiproliferative activity against in […] medulloblastoma cells expressing SmoWT-MB cells from mouse assessed as cell proliferation by EdU analysis; type: functional, cell-based
Outline: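 SmoWT-MB cells given 0.1uM GDC-0449 or LDE225 (or JQ1 1 uM); 10uM EdU added for final 6-8hrs; EdU+ cells detected by Click-iT flow cytometry or imaging, DAPI counterstain; proliferation index = EdU+/DAPI+ cells; group means ± SD.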

[4] = molecular target: Zinc finger protein GLI2 (Homo sapiens) (UniProt P10070); assay: Inhibition of human GLI2 expressed in Hh-Light2 cells assessed as reduction in Gli1 mRNA expression level by qRT-PCR analysis; type: cell-based
Chain of Zinc finger protein GLI2 (Homo sapiens) (P10070 whole entry, the tested form may be a part): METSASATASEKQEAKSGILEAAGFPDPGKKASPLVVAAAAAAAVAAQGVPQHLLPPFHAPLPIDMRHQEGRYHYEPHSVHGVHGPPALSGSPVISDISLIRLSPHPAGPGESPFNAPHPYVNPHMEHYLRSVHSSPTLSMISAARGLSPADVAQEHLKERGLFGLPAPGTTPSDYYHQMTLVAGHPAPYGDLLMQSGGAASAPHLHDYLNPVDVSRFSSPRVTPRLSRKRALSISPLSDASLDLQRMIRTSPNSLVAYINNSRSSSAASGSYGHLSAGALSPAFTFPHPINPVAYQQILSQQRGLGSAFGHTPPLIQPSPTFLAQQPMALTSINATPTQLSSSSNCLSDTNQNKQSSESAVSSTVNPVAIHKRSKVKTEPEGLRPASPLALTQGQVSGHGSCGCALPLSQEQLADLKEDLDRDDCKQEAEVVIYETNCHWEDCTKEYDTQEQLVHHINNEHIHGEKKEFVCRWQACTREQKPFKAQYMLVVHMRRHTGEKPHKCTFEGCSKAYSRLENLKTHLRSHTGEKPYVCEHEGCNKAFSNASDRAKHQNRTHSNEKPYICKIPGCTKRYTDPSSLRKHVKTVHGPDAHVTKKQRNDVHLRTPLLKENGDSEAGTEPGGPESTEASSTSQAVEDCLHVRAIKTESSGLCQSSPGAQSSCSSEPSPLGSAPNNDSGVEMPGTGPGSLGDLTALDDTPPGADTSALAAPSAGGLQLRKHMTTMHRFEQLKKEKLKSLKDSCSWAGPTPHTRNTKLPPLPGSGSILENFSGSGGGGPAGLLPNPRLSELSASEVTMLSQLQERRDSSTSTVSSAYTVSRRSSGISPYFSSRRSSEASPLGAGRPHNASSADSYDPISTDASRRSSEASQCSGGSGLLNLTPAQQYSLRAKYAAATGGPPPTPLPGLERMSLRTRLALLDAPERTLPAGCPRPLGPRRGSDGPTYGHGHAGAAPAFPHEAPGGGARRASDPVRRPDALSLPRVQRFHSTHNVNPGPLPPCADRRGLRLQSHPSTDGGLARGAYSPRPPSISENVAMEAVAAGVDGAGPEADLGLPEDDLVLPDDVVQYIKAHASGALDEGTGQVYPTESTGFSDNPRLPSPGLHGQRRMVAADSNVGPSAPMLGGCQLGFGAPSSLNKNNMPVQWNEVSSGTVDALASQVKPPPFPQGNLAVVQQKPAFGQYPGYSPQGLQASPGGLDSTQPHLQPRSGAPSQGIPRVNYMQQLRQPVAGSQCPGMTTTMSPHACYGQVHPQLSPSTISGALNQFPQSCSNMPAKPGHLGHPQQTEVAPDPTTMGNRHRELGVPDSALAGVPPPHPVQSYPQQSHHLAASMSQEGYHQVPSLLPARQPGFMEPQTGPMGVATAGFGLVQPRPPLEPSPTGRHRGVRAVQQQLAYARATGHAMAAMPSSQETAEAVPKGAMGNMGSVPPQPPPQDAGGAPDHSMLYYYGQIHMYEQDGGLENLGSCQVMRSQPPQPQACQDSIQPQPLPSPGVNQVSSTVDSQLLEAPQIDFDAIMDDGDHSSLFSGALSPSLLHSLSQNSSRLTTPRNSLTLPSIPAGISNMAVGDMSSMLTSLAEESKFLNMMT
Outline: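 Hh-Light2 cells transiently transfected (Turbofect) with full-length murine HA-Gli2-FL or N-terminally truncated human Myc-GLI2-DN; drugs (1 uM JQ1, GDC-0449, LDE225 or SANT-1) added 24hr post-transfection; Gli1 mRNA by SYBR Green qRT-PCR; mean of triplicates ± SD.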

[5] = tested on: Medulloblastoma cell; assay: Antitumor activity in […] medulloblastoma cells expressing SmoD477G mutant […] in NSG mouse assessed as reduction in tumor growth at 100 mg/kg/day, po; type: functional, organism-based
[6] = molecular target: Bromodomain-containing protein 4 (Mus musculus) (UniProt Q9ESU6); assay: Inhibition of BRD4 in mouse Hh-Light2 cells assessed as inhibition in Gli1 protein level by immunoblot analysis
[7] = tested on: Medulloblastoma cell; assay: Induction of apoptosis in human wildtype SMO expressing medulloblastoma cells assessed as viable cells by annexin-V/PI staining based flow cytometric analysis (reference value: 74.9%); type: functional
[8] = tested on: Medulloblastoma cell; assay: Antitumor activity in […] medulloblastoma expressing wildtype SMO […] in NSG mouse assessed as reduction in tumor growth at 100 mg/kg/day, po; type: functional, organism-based
Outline: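 Flank allografts: 2x10e6 SmoWT-MB cells per flank (both flanks) in 4-6 week NSG mice; randomized after engraftment to vehicle, GDC-0449 100 mg/kg PO qd or JQ1 50 mg/kg IP qd, dosed until euthanasia required; caliper tumor measurement; group means ± S.E.M.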

[9] = molecular target: Bromodomain-containing protein 4 (Mus musculus) (UniProt Q9ESU6); assay: Inhibition of BRD4 in mouse Hh-Light2 cells assessed as Gli1 mRNA level by qRT-PCR analysis
[10] = tested on: MEF; assay: Downregulation of Gli1 protein expression in Sufu-/- MEF cells by immunoblot analysis; type: functional, cell-based; conditions: Mus musculus
Outline: (§1)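 Sufu−/− MEFs exposed to DMSO or 1 uM of JQ1, GDC-0449, LDE225 or SANT-1; RIPA lysis 30min on ice, cleared 13000rpm 15min 4°C; SDS-PAGE immunoblot with anti-GLI1, β-tubulin as loading control.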

[11] = tested on: MEF; assay: Downregulation of Gli transcription in Sufu-/- MEF cells by immunoblot analysis; type: functional, cell-based; conditions: Mus musculus; outline: as §1
[12] = tested on: Medulloblastoma cell; assay: Induction of apoptosis in mouse wildtype SMO expressing medulloblastoma cells assessed as late apoptotic cells by annexin-V/PI staining based flow cytometric analysis (reference value: 2.5%)
[13] = tested on: Medulloblastoma cell; assay: Downregulation of BRD4 mRMA expression in […] Medulloblastoma cell expressing wildtype SMO at 1 microM by qRT-PCR analysis; type: functional, cell-based
Outline: (§2)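 SmoWT-MB cells were treated with JQ1 at 1 uM (GDC-0449 or LDE225 at 0.1 uM as comparators). Gli1, Gli2, Smo, Sufu and Brd4 mRNA were measured by SYBR Green quantitative RT-PCR. Values are mean of triplicates ± SD.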

[14] = Induction of apoptosis in human Med1 cells assessed as late apoptotic cells by annexin-V/PI staining based flow cytometric analysis (reference value: 0.60%); type: functional, Medulloblastoma cell
[15] = tested on: Med1; assay: Induction of cell cycle arrest in […] Med1 cells assessed as increased accumulation of cells in G1 phase by PI staining based FACS analysis; type: functional
Outline: (§3)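 Med1-MB cells were treated with JQ1, fixed in 70% ethanol for 30 min at 4 °C, and stained with PI plus RNase A at 37 °C for 45 min. Cells were filtered through 70 um mesh, and cell-cycle distribution was read by FACS.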

[16] = molecular target: Bromodomain-containing protein 4 (Danio rerio) (UniProt F1R5H6); assay: Inhibition of BRD4 in danio rerio assessed as decrease in GFP mRNA expression level by qRT-PCR analysis
Chain of Bromodomain-containing protein 4 (Danio rerio) (F1R5H6 whole entry): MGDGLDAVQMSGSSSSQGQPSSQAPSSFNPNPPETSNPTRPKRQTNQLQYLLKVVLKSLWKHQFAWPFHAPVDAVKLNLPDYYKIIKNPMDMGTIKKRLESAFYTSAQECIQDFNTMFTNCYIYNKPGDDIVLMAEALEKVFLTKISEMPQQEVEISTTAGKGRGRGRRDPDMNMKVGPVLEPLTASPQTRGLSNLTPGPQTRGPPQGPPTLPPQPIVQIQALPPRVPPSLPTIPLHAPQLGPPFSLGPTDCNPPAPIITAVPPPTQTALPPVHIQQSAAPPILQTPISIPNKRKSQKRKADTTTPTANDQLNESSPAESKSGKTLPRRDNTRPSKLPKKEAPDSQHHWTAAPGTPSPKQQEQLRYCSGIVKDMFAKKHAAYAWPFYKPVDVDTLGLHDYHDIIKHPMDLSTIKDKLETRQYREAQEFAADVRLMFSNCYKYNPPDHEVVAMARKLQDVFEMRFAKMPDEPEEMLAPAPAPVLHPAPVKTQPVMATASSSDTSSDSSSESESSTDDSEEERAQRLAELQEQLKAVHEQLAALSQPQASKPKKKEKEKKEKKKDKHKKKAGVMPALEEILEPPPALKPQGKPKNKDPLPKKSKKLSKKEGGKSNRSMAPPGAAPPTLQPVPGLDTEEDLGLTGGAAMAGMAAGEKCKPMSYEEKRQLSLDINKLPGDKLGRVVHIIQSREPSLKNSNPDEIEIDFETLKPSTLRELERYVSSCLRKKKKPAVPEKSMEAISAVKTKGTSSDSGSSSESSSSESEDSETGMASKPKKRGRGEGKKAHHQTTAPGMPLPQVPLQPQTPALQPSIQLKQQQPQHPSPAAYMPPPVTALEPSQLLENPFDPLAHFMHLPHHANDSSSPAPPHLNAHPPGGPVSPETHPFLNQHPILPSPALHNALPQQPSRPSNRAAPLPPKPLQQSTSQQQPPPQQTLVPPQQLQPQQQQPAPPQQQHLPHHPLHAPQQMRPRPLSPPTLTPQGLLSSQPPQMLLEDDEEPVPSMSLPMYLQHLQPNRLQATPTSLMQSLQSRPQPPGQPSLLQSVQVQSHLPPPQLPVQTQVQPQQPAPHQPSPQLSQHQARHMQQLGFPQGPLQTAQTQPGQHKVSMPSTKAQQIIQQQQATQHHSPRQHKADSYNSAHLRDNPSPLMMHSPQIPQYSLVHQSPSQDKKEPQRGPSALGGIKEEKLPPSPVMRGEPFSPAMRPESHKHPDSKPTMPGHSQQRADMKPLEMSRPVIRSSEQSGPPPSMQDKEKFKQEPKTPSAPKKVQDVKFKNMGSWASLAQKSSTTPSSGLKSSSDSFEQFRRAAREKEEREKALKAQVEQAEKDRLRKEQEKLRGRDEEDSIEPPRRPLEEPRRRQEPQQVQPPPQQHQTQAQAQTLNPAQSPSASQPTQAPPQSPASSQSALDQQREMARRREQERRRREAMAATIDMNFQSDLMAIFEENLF

[17] = tested on: Medulloblastoma cell; assay: Antiproliferation of human Hh driven medulloblastoma cells by cell titre glo assay; type: functional, cell-based
[18] = tested on: MEF; assay: Downregulation of Gli2 transcription in Sufu-/- MEF cells at 1 microM by […] analysis; type: functional, cell-based; conditions: Mus musculus
[19] = tested on: Med1; assay: Antitumor activity in […] Med1 cells xenografted in NSG mouse assessed as reduction in tumor growth at 50 mg/kg/day, ip; type: functional, organism-based
Outline: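 Med1-MB cells carrying a lentiviral luciferase reporter, 2x10e6 injected into the flank of 4-6 week old NSG mice. After engraftment was confirmed, mice were randomized to JQ1 50 mg/kg IP daily or vehicle. Tumor growth was followed by IVIS imaging as average radiance; tumor size was also recorded at day 21 of treatment.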

[20] = tested on: Hh-Light2; assay: Upregulation of Ptch1 mRNA level in […] Hh-Light2 cells transfected with full length murine Gli2 by RT-PCR analysis; type: functional, cell-based; conditions: dose 1.0 µM
Outline: (§4)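 Hh-Light2 cells were transiently transfected with HA-Gli2-FL (murine) or Myc-GLI2-DN (N-terminally truncated human) and treated with drugs 24 h post-transfection. Ptch1 mRNA was measured by qRT-PCR. Values are mean of triplicates ± SD.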

[21] = tested on: Medulloblastoma cell; assay: Downregulation of Smo mRMA expression in […] Medulloblastoma cell expressing wildtype SMO at 1 microM by qRT-PCR analysis; type: functional, cell-based; outline: as §2
[22] = tested on: Hh-Light2; assay: Upregulation of Smo mRNA level in […] Hh-Light2 cells at 1 microM by qRT-PCR analysis; type: functional, cell-based
Outline: (§5)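 Hh-Light2 (mouse 3T3 Gli-luciferase reporter line) cells were stimulated with Shh-N conditioned medium or SAG, alone or with JQ1 1 uM. Gli1, Gli2, Ptch1, Sufu, Smo and Brd4 mRNA were measured by SYBR Green qRT-PCR. Values are mean of triplicates ± SD.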

[23] = tested on: Hh-Light2; assay: Downregulation of Brd4 mRNA level in […] Hh-Light2 cells at 1 microM by qRT-PCR analysis; type: functional, cell-based; outline: as §5
[24] = tested on: Med1; assay: Induction of cell cycle arrest in […] Med1 cells assessed as decreased accumulation of cells in S phase by PI staining based FACS analysis; type: functional; outline: as §3
[25] = Cytotoxicity in Ptch-mutated human Med1 cells expressing wildtype SMO by CellTiter-Glo analysis; type: functional, cell-based
[26] = tested on: Hh-Light2; assay: Upregulation of Gli1 mRNA level in […] Hh-Light2 cells at 1 microM by qRT-PCR analysis; type: functional, cell-based; outline: as §5
[27] = Toxicity in NSG mouse xenografted with Med1 cells assessed as survival of mouse at 50 mg/kg/day, ip; type: organism-based; conditions: in vivo
Outline: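 Med1-MB cells carrying luciferase, 0.5x10e6, were injected into the cerebellum of NSG mice. After engraftment was confirmed, mice were randomized to JQ1 50 mg/kg IP daily or vehicle until euthanasia was required, and survival was recorded.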

[28] = Induction of apoptosis in human Med1 cells assessed as necrotic cells by annexin-V/PI staining based flow cytometric analysis (reference value: 1.87%); type: functional, Medulloblastoma cell
[29] = tested on: Medulloblastoma cell; assay: Antitumor activity in […] medulloblastoma expressing wildtype SMO xenografted in NSG mouse assessed as reduction in tumor growth at 50 mg/kg/day, ip; type: functional, organism-based
Outline: (§6)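 SmoWT-MB or SmoD477G-MB cells, 2x10e6 per flank, injected into both flanks of 4-6 week old NSG mice. After engraftment mice were randomized to vehicle, JQ1 50 mg/kg IP qd or GDC-0449 100 mg/kg PO qd until euthanasia was required. Tumor growth was measured by caliper; data are group means ± S.E.M.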

[30] = tested on: Medulloblastoma cell; assay: Cytotoxicity in Ptch-mutated in […] medulloblastoma cells expressing wildtype SMO by CellTiter-Glo analysis; type: functional, cell-based
[31] = species on record: Danio rerio; assay: Effect on heat shock treated transgenic zebra fish assessed as increase in eye diameter; type: functional, organism-based
Outline: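 Tg(hsp70l:shha-EGFP)+/− x TL embryos were heat shocked at 38 °C for 15 min at the 8-somite stage, then placed directly in JQ1 (0.6 or 6.0 um) or DMSO. At […] embryos were sorted GFP+/− into fresh drug. Eye dorsal axis length was scored at 56 hpf, n=12 per group; Student's t-test.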

[32] = tested on: Hh-Light2; assay: Upregulation of Sufu mRNA level in […] Hh-Light2 cells at 1 microM by qRT-PCR analysis; type: functional, cell-based; outline: as §5
[33] = tested on: Hh-Light2; assay: Upregulation of Ptch1 mRNA level in […] Hh-Light2 cells transfected with […] GlI2 by RT-PCR analysis; type: functional, cell-based; conditions: dose 1.0 µM; outline: as §4
[34] = tested on: MEF; assay: Downregulation of Gli1 mRNA level in Sufu-/- MEF cells at 1 microM by qRT-PCR analysis; type: functional, cell-based; conditions: Mus musculus
Outline: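 Sufu−/− MEFs were treated with DMSO or inhibitors at 1 uM, and Gli1/Gli2 mRNA was measured by SYBR Green qRT-PCR (mean of triplicates ± SD). A time course with JQ1 1 uM included a 3 h point.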

[35] = Induction of apoptosis in human Med1 cells assessed as early apoptotic cells by annexin-V/PI staining based flow cytometric analysis (reference value: 1.09%); type: functional, Medulloblastoma cell
[36] = tested on: Hh-Light2; assay: Upregulation of Ptch1 mRNA level in […] Hh-Light2 cells at 1 microM by qRT-PCR analysis; type: functional, cell-based; outline: as §5
[37] = tested on: Med1; assay: Downregulation of Gli1mRNA expression in […] Med1 cells at 1 microM by qRT-PCR analysis; type: functional, cell-based
Outline: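 Med1-MB cells were treated with JQ1 1 uM, and Gli1 mRNA was measured by SYBR Green qRT-PCR. Values are mean of triplicates ± SD.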

[38] = tested on: MEF; assay: Downregulation of BRD4 mRNA level in Sufu-/- MEF cells by qRT-PCR analysis; type: functional, cell-based; conditions: Mus musculus
[39] = tested on: Medulloblastoma cell; assay: Downregulation of sufu mRMA expression in […] Medulloblastoma cell expressing wildtype SMO at 1 microM by qRT-PCR analysis; type: functional, cell-based; outline: as §2
[40] = Induction of apoptosis in human Med1 cells assessed as viable cells by annexin-V/PI staining based flow cytometric analysis (reference value: 96.4%); type: functional, Medulloblastoma cell
[41] = tested on: Medulloblastoma cell; assay: Antitumor activity in […] medulloblastoma cells expressing SmoD477G mutant xenografted in NSG mouse assessed as decrease in tumor growth at 50 mg/kg/day, ip; type: functional, organism-based; outline: as §6
[42] = tested on: Medulloblastoma cell; assay: Antiproliferation of […] Hh driven medulloblastoma cells […] by cell titre glo assay; type: functional, cell-based
[43] = tested on: Hh-Light2; assay: Upregulation of Gli2 mRNA level in […] Hh-Light2 cells at 1 microM by qRT-PCR analysis; type: functional, cell-based; outline: as §5
[44] = tested on: Hh-Light2; assay: Inhibition of full length murine Gli2 expressed in […] Hh-Light2 cells assessed as reduction in mRNA level at 1 microM by qRT-PCR analysis; type: cell-based; conditions: Mus musculus
Outline: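 Hh-Light2 cells were transiently transfected with HA-Gli2-FL using Turbofect and treated 24 h later with 1 uM JQ1, GDC-0449, LDE225 or SANT-1. Gli1 mRNA was measured by qRT-PCR. Values are mean of triplicates ± SD.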

[45] = tested on: Basal cell carcinoma cell (Mus musculus); assay: Antitumor activity in mouse basal cell carcinoma allografted in mouse assessed as reduction in tumor growth at 100 mg/kg/day, ip

CS(=O)(=O)c1ccc(C(=O)Nc2ccc(Cl)c(-c3ccccn3)c2)c(Cl)c1 [VISMODEGIB]
Activity [1]: 1.01%
Activity [2]: 51.2%
Activity [3]: Active
inhibition [4]: inactive
Activity [5]: inactive
inhibition [6]: Active
Activity [7]: 40.8%
Activity [8]: Active
inhibition [9]: Active
Activity [10]: inactive
Activity [11]: inactive
Activity [12]: 6.98%

Cc1sc2c(c1C)C(c1ccc(Cl)cc1)=N[C@@H](CC(=O)OC(C)(C)C)c1nnc(C)n1-2
Activity [13]: Active
Activity [1]: 0.64%
Activity [2]: 54.7%
Activity [3]: Active
Activity [14]: 1.61%
Activity [15]: Active
inhibition [16]: Active
Activity [17]: Active
Activity [18]: Active
Activity [19]: Active
Activity [7]: 39.2%
Activity [20]: inactive
Activity [21]: Active
Activity [22]: Active
Activity [23]: inactive
Activity [24]: Active
IC50 [25]: ~50 nM
Activity [26]: Active
Activity [27]: Non-Toxic
Activity [28]: 10.1%
Activity [29]: Active
IC50 [30]: ~50 nM
Activity [31]: Active
Activity [32]: inactive
Activity [33]: Active
Activity [34]: Active
Activity [35]: 0.35%
Activity [36]: Active
Activity [37]: Active
Activity [38]: inactive
Activity [39]: Active
Activity [40]: 87.9%
Activity [41]: Active
Activity [12]: 5.44%
Activity [42]: Active
Activity [43]: Active
inhibition [44]: Active

CNCc1ccc(C)c(NC(=O)c2ccc(Nc3nc(-c4ccccc4)c4ccccc4n3)cc2)c1
Activity [45]: Active
